Experimental data: ChEMBL document CHEMBL1156710, “Design, synthesis and characterization of some bioactive conjugates of curcumin with glycine, glutamic acid, valine and demethylenated piperic acid and study of their antimicrobial and antiproliferative properties” (2008)
≈ marks a conversion by molar mass, not a printed value. Calls of active or inactive are those of the source. The calls are words filed in the database; no cut-off is given here.

What was measured:
Klebsiella aerogenes [1] = assay: Antibacterial activity against Klebsiella aerogenes after 18 hrs by broth microdilution susceptibility test; type: functional
Summary of the method: (§1)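 Broth microdilution in Mueller-Hinton broth at pH 7.4. Inoculum came from a broth culture grown 4–6 h to log phase. Compound dilutions were […]. Tubes were shaken and incubated at 37 °C for 18 h, then read for turbidity. MIC is the lowest concentration with no turbidity. Each test was run in triplicate and MICs come from at least two repetitions.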

Klebsiella aerogenes [2] = assay: Antibacterial activity against Klebsiella aerogenes at 20 umol/ml after 24 hrs by Kirby-Bauer's disk diffusion assay; type: functional
Summary of the method: (§2)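 Kirby-Bauer disc diffusion. Compounds were dissolved in acetone and serially diluted. Sterile 6 mm discs were soaked in the solutions and dried. 1 ml of bacterial broth culture was spread on Mueller-Hinton agar plates and the discs were placed aseptically. Plates were incubated upright at 37 °C for 24 h and the inhibition zone was measured with a scale.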

Enterobacter cloacae [3] = assay: Antibacterial activity against Enterobacter cloacae after 18 hrs by broth microdilution susceptibility test; type: functional; summary of the method: as §1
Micrococcus [4] = assay: Antibacterial activity against Micrococcus at 20 umol/ml after 24 hrs by Kirby-Bauer's disk diffusion assay; type: functional; summary of the method: as §2
KB = assay: Antiproliferative activity against human KB cells after 48 hrs by MTT assay; type: functional, cell-based
Summary of the method: (§3)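 KB and HeLa cells were grown in DMEM with 10% heat-inactivated fetal calf serum and penicillin-streptomycin at 37 °C, 5% CO2. Cells were seeded at 5×10³ per well. After 16 h the medium was replaced with medium containing compound diluted from stock. MTT (from a 5 mg/ml 10× stock) was added for 4 h at 37 °C. Crystals were dissolved in DMSO and OD read at 570 nm, 48 h after treatment.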

Micrococcus [5] = assay: Antibacterial activity against Micrococcus at 10 umol/ml after 24 hrs by Kirby-Bauer's disk diffusion assay; type: functional; summary of the method: as §2
[6] = tested on: Staphylococcus saprophyticus; assay: Antibacterial activity against Staphylococcus saprophyticus after 18 hrs by broth microdilution susceptibility test; type: functional; summary of the method: as §1
Escherichia coli [7] = assay: Antibacterial activity against Escherichia coli after 18 hrs by broth microdilution susceptibility test; type: functional; summary of the method: as §1
Micrococcus [8] = assay: Antibacterial activity against Micrococcus after 18 hrs by broth microdilution susceptibility test; type: functional; summary of the method: as §1
HeLa = assay: Antiproliferative activity against human HeLa cells after 48 hrs by MTT assay; type: functional, cell-based; summary of the method: as §3
Candida albicans [9] = assay: Antifungal activity against Candida albicans at 20 umol/ml after 48 hrs; type: functional
Summary of the method: (§4)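 Clinical fungal isolates were subcultured on Sabouraud dextrose agar. For the inoculum, cultures were grown on Sabouraud dextrose agar for 48 h at 37 °C. Conidia were dislodged into sterile saline, the suspension was brought to 5 ml, and the microconidia were counted. This suspension was swabbed over Sabouraud dextrose agar plates poured 5 mm deep, and excess was decanted. Sterile 6 mm discs were charged with compound.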

Candida parapsilosis = assay: Antifungal activity against Candida parapsilosis at 20 umol/ml after 48 hrs; type: functional
Summary of the method: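 Clinical isolates from diagnosed patients, subcultured on Sabouraud dextrose agar slants at 30 °C for 10–12 days. Inoculum from 48 h SDA cultures at 37 °C, dislodged into sterile saline and brought to 5 ml. Suspension swab-spread on SDA plates poured 5 mm deep, excess decanted. Sterile 6 mm discs charged with compound. Fluconazole reference.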

Penicillium chrysogenum [10] = assay: Antifungal activity against Penicillium notatum at 20 umol/ml after 48 hrs; type: functional; summary of the method: as §4
Aspergillus fumigatus [11] = assay: Antifungal activity against Aspergillus fumigatus at 20 umol/ml after 48 hrs; type: functional; summary of the method: as §4
Aspergillus fumigatus [12] = assay: Antifungal activity against Aspergillus fumigatus at 10 umol/ml after 48 hrs; type: functional; summary of the method: as §4
Escherichia coli [13] = assay: Antibacterial activity against Escherichia coli at 20 umol/ml after 24 hrs by Kirby-Bauer's disk diffusion assay; type: functional; summary of the method: as §2
Penicillium chrysogenum [14] = assay: Antifungal activity against Penicillium notatum at 10 umol/ml after 48 hrs; type: functional; summary of the method: as §4
Candida albicans [15] = assay: Antifungal activity against Candida albicans at 10 umol/ml after 48 hrs; type: functional; summary of the method: as §4
[16] = tested on: Staphylococcus saprophyticus; assay: Antibacterial activity against Staphylococcus saprophyticus at 5 umol/ml after 24 hrs by Kirby-Bauer's disk diffusion assay; type: functional; summary of the method: as §2
[17] = tested on: Staphylococcus saprophyticus; assay: Antibacterial activity against Staphylococcus saprophyticus at 10 umol/ml after 24 hrs by Kirby-Bauer's disk diffusion assay; type: functional; summary of the method: as §2
Micrococcus [18] = assay: Antibacterial activity against Micrococcus at 5 umol/ml after 24 hrs by Kirby-Bauer's disk diffusion assay; type: functional; summary of the method: as §2
Enterobacter cloacae [19] = assay: Antibacterial activity against Enterobacter cloacae at 20 umol/ml after 24 hrs by Kirby-Bauer's disk diffusion assay; type: functional; summary of the method: as §2
[20] = tested on: Staphylococcus saprophyticus; assay: Antibacterial activity against Staphylococcus saprophyticus at 20 umol/ml after 24 hrs by Kirby-Bauer's disk diffusion assay; type: functional; summary of the method: as §2
Enterobacter cloacae [21] = assay: Antibacterial activity against Enterobacter cloacae at 5 umol/ml after 24 hrs by Kirby-Bauer's disk diffusion assay; type: functional; summary of the method: as §2
Enterobacter cloacae [22] = assay: Antibacterial activity against Enterobacter cloacae at 10 umol/ml after 24 hrs by Kirby-Bauer's disk diffusion assay; type: functional; summary of the method: as §2
Escherichia coli [23] = assay: Antibacterial activity against Escherichia coli at 10 umol/ml after 24 hrs by Kirby-Bauer's disk diffusion assay; type: functional; summary of the method: as §2

Row | SMILES | MIC (Klebsiella aerogenes [1]) [mM] | inhibition zone (IZ) (Klebsiella aerogenes [2]) [mm] | Activity (Enterobacter cloacae [3]) | inhibition zone (IZ) (Micrococcus [4]) [mm] | inhibition zone (IZ) (Micrococcus [5]) [mm] | Activity [6] | Activity (Escherichia coli [7]) | MIC (Micrococcus [8]) [mM] | inhibition zone (IZ) (Candida albicans [9]) [mm] | MIC (Escherichia coli [7]) [mM] | inhibition zone (IZ) (Escherichia coli [13]) [mm] | Activity (Klebsiella aerogenes [1]) | inhibition zone (IZ) (Enterobacter cloacae [19]) [mm] | inhibition zone (IZ) [20] [mm] | MIC (Enterobacter cloacae [3]) [mM] | MIC [6] [mM] | other results
1 | COc1cc(/C=C/C(=O)CC(=O)/C=C/c2ccc(OC(=O)[C@@H](N)CCC(=O)O)c(OC)c2)ccc1OC(=O)[C@@H](N)CCC(=O)O | 20 (≈ 12500 µg/mL) | 9 | inactive | 18 | 16 | inactive | inactive | 5 (≈ 3130 µg/mL) | – | – | – | – | – | – | – | – | Activity (KB): Active; Activity (HeLa): Active
2 | OC(Cn1cncn1)(Cn1cncn1)c1ccc(F)cc1F [FLUCONAZOLE] | – | – | – | – | – | – | – | – | 29 | – | – | – | – | – | – | – | inhibition zone (IZ) (Candida parapsilosis): 20 mm
3 | COc1cc(/C=C/C(=O)CC(=O)/C=C/c2ccc(OC(=O)CN)c(OC)c2)ccc1O [MONOGLYCINOYL CURCUMIN] | 5 (≈ 2130 µg/mL) | 18 | inactive | – | – | inactive | – | – | 20 | 20 (≈ 8510 µg/mL) | 12 | – | – | – | – | – | inhibition zone (IZ) (Penicillium chrysogenum [10]): 20 mm; inhibition zone (IZ) (Aspergillus fumigatus [11]): 25 mm; inhibition zone (IZ) (Aspergillus fumigatus [12]): 20 mm; inhibition zone (IZ) (Penicillium chrysogenum [14]): 16 mm; Activity (Micrococcus [8]): inactive; inhibition zone (IZ) (Candida albicans [15]): 18 mm; inhibition zone (IZ) (Candida parapsilosis): 14 mm
4 | COc1cc(/C=C/C(=O)CC(=O)/C=C/c2ccc(OC(=O)CN)c(OC)c2)ccc1OC(=O)CN | – | – | inactive | 15 | 13 | inactive | – | 10 (≈ 4820 µg/mL) | – | 20 (≈ 9650 µg/mL) | – | inactive | 12 | 14 | – | – | inhibition zone (IZ) [16]: 10 mm; inhibition zone (IZ) [17]: 12 mm; inhibition zone (IZ) (Micrococcus [18]): 10 mm
5 | COc1cc(/C=C/C(=O)CC(=O)/C=C/c2ccc(O)c(OC)c2)ccc1O [CURCUMIN] | – | – | – | – | – | – | – | – | 15 | 20 (≈ 7370 µg/mL) | 10 | inactive | – | – | – | – | –
6 | COc1cc(/C=C/C(=O)CC(=O)/C=C/c2ccc(OC(=O)/C=C/C=C/c3ccc(O)c(O)c3)c(OC)c2)ccc1OC(=O)/C=C/C=C/c1ccc(O)c(O)c1 | 20 (≈ 14900 µg/mL) | 11 | – | 16 | 12 | – | – | 10 (≈ 7450 µg/mL) | 16 | 10 (≈ 7450 µg/mL) | 16 | – | 18 | 10 | 5 (≈ 3720 µg/mL) | 20 (≈ 14900 µg/mL) | inhibition zone (IZ) (Enterobacter cloacae [21]): 12 mm; inhibition zone (IZ) (Enterobacter cloacae [22]): 14 mm
7 | COc1cc(/C=C/C(=O)CC(=O)/C=C/c2ccc(OC(=O)[C@@H](N)C(C)C)c(OC)c2)ccc1OC(=O)[C@@H](N)C(C)C | – | – | – | 16 | 13 | – | – | 10 (≈ 5670 µg/mL) | – | 5 (≈ 2830 µg/mL) | 20 | inactive | 20 | 14 | 5 (≈ 2830 µg/mL) | 10 (≈ 5670 µg/mL) | inhibition zone (IZ) [17]: 12 mm
8 | O=C(O)/C=C/C=C/c1ccc2c(c1)OCO2 [PIPERIC ACID] | 20 (≈ 4360 µg/mL) | 8 | – | – | – | inactive | inactive | – | – | – | – | – | – | – | – | – | –
9 | COc1cc(/C=C/C(=O)CC(=O)/C=C/c2ccc(OC(=O)[C@@H](N)C(C)C)c(OC)c2)ccc1O [MONOVALINOYL CURCUMIN] | 5 (≈ 2340 µg/mL) | 18 | – | 26 | 20 | inactive | – | 2.5 (≈ 1170 µg/mL) | – | 10 (≈ 4680 µg/mL) | 13 | – | 25 | – | 2.5 (≈ 1170 µg/mL) | – | inhibition zone (IZ) (Penicillium chrysogenum [10]): 12 mm; inhibition zone (IZ) (Micrococcus [18]): 19 mm; inhibition zone (IZ) (Escherichia coli [23]): 11 mm
10 | O=C(O)/C=C/C=C/c1ccc(O)c(O)c1 [DEMETHYLENATED PIPERIC ACID] | – | – | – | 15 | – | – | inactive | 10 (≈ 2060 µg/mL) | 16 | – | – | inactive | 18 | 10 | 10 (≈ 2060 µg/mL) | 20 (≈ 4120 µg/mL) | –
